Data set [1] in a line: Therapeutic index, ratio of TC50 for human Hep2 cells to IC50 for Parainfluenza virus type 3. Type of data set: cell-based, HEp-2. To be noted: read-out: TI. The method in brief:
(§1)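 Run in 96-well plates on Hep-2 cell monolayers, with ribavirin as positive control and an untreated infection control. Para3 virus suspension was added and CPE was scored under an inverted microscope. IC50 was the concentration that reduced CPE by 50% relative to virus control. TC50 was the concentration giving 50% cytotoxic effect.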

For a further data set, the system named is Human respirovirus 3. Briefly: Antiviral activity against Parainfluenza virus type 3 infected in human Hep2 cells assessed as inhibition of virus-induced cytopathogenic effect. Type of data set: functional, organism-based. Particulars: Human respirovirus 3, HEp-2. Put shortly: as §1
(In general: Protection from cytopathic effect is a common read-out in antiviral testing.)

Data set [2] in a line: Cytotoxicity against human Hep2 cells. Type of data set: cell-based, HEp-2. Particulars: read-out: LC50 (the source's name).

Converted amounts (≈) assume the structure as drawn.

By IC50 is commonly meant the concentration that gives 50% inhibition. Regarding `C=C1c2ccoc2C[C@H]2[C@H]1[C@@H](OC(C)=O)[C@H](OC(C)=O)[C@@]1(O)C(C)(C)CC[C@H](OC(C)=O)[C@]21C` [CAESALAMIN C], the selectivity ratio in data set [1] was 23.9. In addition, the IC50 in the data set with Human respirovirus 3 was found to be 8.2 µg/mL (≈ 17.3 µM). Further, the CC50 in data set [2] was determined as 196 µg/mL (≈ 414 µM).

As to `CC1(C)CC[C@H](O)[C@]2(C)[C@H]3Cc4occc4[C@H]4C(=O)O[C@@H](C[C@@]12O)[C@@H]43` [CAESALMIN G], in data set [1], the selectivity ratio was 3. In addition, the IC50 in the data set with Human respirovirus 3 was 14.8 µg/mL (≈ 42.7 µM). Moreover, the CC50 in data set [2] was found to be 44.7 µg/mL (≈ 129 µM).

On to `CC(=O)O[C@@H]1[C@@H]2[C@H](Cc3occc3[C@]2(C)O)[C@@]2(C)[C@@H](OC(C)=O)CCC(C)(C)[C@]2(O)[C@H]1OC(C)=O` [CAESALMIN D], for which, in data set [1], the selectivity ratio stood at 19.1. In the data set with Human respirovirus 3, the IC50 worked out at 9.6 µg/mL (≈ 19.5 µM). Besides, the CC50 in data set [2] turned out to be 182 µg/mL (≈ 370 µM).

Regarding `CC[C@H](/C=C/[C@@H](C)[C@H]1CC[C@H]2[C@@H]3CC=C4C[C@@H](O)CC[C@]4(C)[C@H]3CC[C@]12C)C(C)C` [STIGMASTEROL], the selectivity ratio in data set [1] turned out to be 3.6. In addition, the concentration for half-maximal inhibition (IC50) in the data set with Human respirovirus 3 came out at 37.5 µg/mL (≈ 90.9 µM). The CC50 in data set [2] amounted to 137 µg/mL (≈ 331 µM).

On to `CC(=O)O[C@@H]1[C@@H]2[C@H](Cc3occc3[C@@]2(C)O)[C@@]2(C)[C@@H](OC(C)=O)CCC(C)(C)[C@]2(O)[C@H]1OC(C)=O` [CAESALMIN E], for which, in data set [1], the selectivity ratio amounted to 16. Besides, the half-maximal inhibitory concentration (IC50) in the data set with Human respirovirus 3 came to 10.3 µg/mL (≈ 20.9 µM). In data set [2], the CC50 is 165 µg/mL (≈ 335 µM).

Take `CO[C@]1(C)c2ccoc2C[C@H]2C1[C@@H](OC(C)=O)[C@H](OC(C)=O)[C@@]1(O)C(C)(C)CC[C@H](OC(C)=O)[C@]21C` (stereo partly drawn) [CAESALMIN F]: in data set [1], the selectivity ratio amounted to 17.5. The IC50 in the data set with Human respirovirus 3 is 7.8 µg/mL (≈ 15.4 µM). In addition, the CC50 in data set [2] was found to be 136 µg/mL (≈ 269 µM).
